According to ChEMBL document CHEMBL4840316, “Structure-based screening for the discovery of 1,2,4-oxadiazoles as promising hits for the development of new anti-inflammatory agents interfering with eicosanoid biosynthesis pathways” (Eur J Med Chem, 2021):
Activity calls are given as the source filed them. The rule behind the calls is not given here.

Columns and labels:
[1] = target: T1, Prostaglandin E synthase (Homo sapiens) (UniProt O14684); assay: Inhibition of mPGES-1 obtained from IL-beta stimulated human A549 cells microsomes assessed as residual activity by measuring conversion of PGH2 to PGE2 at 10 uM by cell-free RP-HPLC method; settings: Microsome
T1 sequence (whole entry): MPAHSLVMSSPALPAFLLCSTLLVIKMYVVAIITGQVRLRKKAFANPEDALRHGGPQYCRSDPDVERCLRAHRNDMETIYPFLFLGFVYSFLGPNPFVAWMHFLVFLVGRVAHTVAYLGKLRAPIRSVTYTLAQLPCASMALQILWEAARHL
In short: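 Microsomes from A549 cells stimulated with IL-1β (1 ng/ml) for 48 h. Diluted in 0.1 M potassium phosphate pH 7.4 with 2.5 mM glutathione. Pre-incubated 15 min on ice with compound (single 10 µM, or 0.03–10 µM for the curve) or 1% DMSO. 20 µM PGH2 added for 1 min; stopped with FeCl3/citric acid containing 11β-PGE2 standard. PGE2 measured by SPE and RP-HPLC. n = 3.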

[2] = target: T2, Polyunsaturated fatty acid 5-lipoxygenase (Homo sapiens) (UniProt P09917); assay: Inhibition of 5-LO in A23187-stimulated human intact neutrophils assessed as reduction in LTB4/5-HETE formation by measuring residual activity at 10 uM measured after 20 mins by RP-HPLC method; format: tissue-based; settings: Neutrophil
T2 sequence (whole entry): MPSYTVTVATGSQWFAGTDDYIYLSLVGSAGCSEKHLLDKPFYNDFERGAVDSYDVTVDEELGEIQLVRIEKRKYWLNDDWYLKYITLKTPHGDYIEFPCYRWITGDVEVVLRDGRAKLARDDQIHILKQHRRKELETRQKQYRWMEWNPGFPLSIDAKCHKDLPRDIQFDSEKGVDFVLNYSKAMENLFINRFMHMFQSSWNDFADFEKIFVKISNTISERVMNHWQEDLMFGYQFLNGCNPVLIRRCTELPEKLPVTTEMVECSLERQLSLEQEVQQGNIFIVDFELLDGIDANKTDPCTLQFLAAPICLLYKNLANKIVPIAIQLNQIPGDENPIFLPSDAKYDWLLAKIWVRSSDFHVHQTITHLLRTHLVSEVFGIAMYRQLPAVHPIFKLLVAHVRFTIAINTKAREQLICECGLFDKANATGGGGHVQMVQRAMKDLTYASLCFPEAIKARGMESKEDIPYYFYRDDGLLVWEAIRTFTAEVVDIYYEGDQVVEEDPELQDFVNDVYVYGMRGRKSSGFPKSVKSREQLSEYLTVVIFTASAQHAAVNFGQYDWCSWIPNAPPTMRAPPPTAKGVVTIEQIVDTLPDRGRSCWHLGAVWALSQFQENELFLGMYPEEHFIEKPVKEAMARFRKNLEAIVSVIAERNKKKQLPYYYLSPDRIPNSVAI
In short: (§1)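 Human neutrophils at 5 × 10^6/mL in PBS with 0.1% glucose and 1 mM CaCl2. Pre-incubated with compound or 0.1% DMSO for 10 min at 37 °C. Stimulated with 2.5 µM A23187, with or without 20 µM AA, for 10 min at 37 °C. Stopped with cold methanol; PGB1 internal standard. LTB4, its trans isomers and 5-HETE quantified by SPE and RP-HPLC; % of control.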

[3] = target: T2, Polyunsaturated fatty acid 5-lipoxygenase (Homo sapiens); assay: Inhibition of 5-LO in A23187/AA-stimulated human intact neutrophils assessed as reduction in LTB4/5-HETE formation by measuring residual activity at 10 uM measured after 20 mins by RP-HPLC method; format: tissue-based; settings: Neutrophil; in short: as §1
[4] = target: T2, Polyunsaturated fatty acid 5-lipoxygenase (Homo sapiens); assay: Inhibition of 5-LO (unknown origin) expressed in Escherichia coli BL21 assessed as residual activity at 10 uM by RP-HPLC method relative to control
In short: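 Human recombinant 5-LO expressed in E. coli BL21 and purified on ATP-agarose. 0.5 µg enzyme in 1 mL PBS + 1 mM EDTA pre-incubated with compound or 0.1% DMSO for 10 min on ice. Reaction started with 20 µM AA and 2 mM CaCl2, run 10 min at 37 °C, stopped with ice-cold methanol. Products analysed; activity as % of control.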

[5] = target: T3, Bifunctional epoxide hydrolase 2 (Homo sapiens) (UniProt P34913); assay: Inhibition of recombinant human sEH expressed in sf9 insect cells assessed as residual activity at 10 uM using PHOME as substrate preincubated for 15 mins followed by substrate addition and measured after 60 mins relative to control; settings: time 75.0 min
T3 sequence (whole entry): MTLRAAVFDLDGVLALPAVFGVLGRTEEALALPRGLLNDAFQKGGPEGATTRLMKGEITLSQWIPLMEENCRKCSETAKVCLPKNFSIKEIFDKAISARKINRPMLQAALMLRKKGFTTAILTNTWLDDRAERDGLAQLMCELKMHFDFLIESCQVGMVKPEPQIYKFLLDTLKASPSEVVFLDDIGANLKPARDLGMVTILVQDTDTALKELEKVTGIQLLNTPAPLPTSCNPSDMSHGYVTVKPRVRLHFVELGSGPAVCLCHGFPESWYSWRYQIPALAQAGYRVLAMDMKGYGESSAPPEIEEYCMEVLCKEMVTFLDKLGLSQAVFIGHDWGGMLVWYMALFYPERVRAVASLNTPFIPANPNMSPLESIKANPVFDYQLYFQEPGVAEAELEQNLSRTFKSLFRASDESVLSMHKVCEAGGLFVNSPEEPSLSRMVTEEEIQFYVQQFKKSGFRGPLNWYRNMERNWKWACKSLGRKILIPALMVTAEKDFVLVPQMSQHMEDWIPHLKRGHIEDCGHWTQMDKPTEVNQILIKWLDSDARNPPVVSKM
In short: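 Human recombinant sEH from baculovirus-infected Sf9 cells, affinity-purified. Diluted in 25 mM Tris pH 7 with 0.1 mg/mL BSA. Pre-incubated 15 min at room temperature with 10 µM compound or 0.1% DMSO. 50 µM PHOME added, run 60 min at room temperature, stopped with ZnSO4. Fluorescence read at ex 330 / em 465 nm.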

Monocyte = assay: Cytotoxicity against human monocyte cells assessed as cell viability at 10 uM measured after 24 hrs by MTT assay; format: cell-based
In short: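 Human monocytes isolated from PBMC by adherence, 0.2 × 10^6 per well in buffer. Exposed to 10 µM compound or 0.5% DMSO for 24 h (37 °C, 5% CO2). MTT for 2 h, then SDS lysis (10%, pH 4.5) for 17 h. Absorbance read at 570 nm; viability as % of vehicle, n = 3.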

A549 = assay: Cytotoxicity against human A549 cells assessed as cell viability at 10 uM measured after 48 hrs by MTT assay; format: cell-based; settings: a549, 48 h
In short: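 A549 cells in DMEM + 10% FBS, 2 × 10^4 per well, seeded in triplicate. Exposed to 10 µM compound or 0.1% DMSO for 48 h at 37 °C, 5% CO2. MTT added for 1 h, formazan dissolved in DMSO, absorbance read at 570 nm. Viability given as % of vehicle, n = 3.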

[6] = target: Prostaglandin G/H synthase 1 (Ovis aries) (UniProt P05979); assay: Inhibition of ovine COX-1 assessed as residual activity at 10 uM using arachidonic acid as substrate preincubated for 5 mins by RP-HPLC method relative to control; settings: time 10.0 min
Mus musculus [7] = assay: Antiinflammatory activity in zymosan-induced CD-1 mouse peritonitis model assessed as reduction in zymosan-induced IL-6 level in peritoneal exudate at 3 mg/kg, ip treated with compound for 30 mins after 4 to 24 hrs zymosan stimulation by ELISA; format: functional, organism-based
Mus musculus [8] = assay: Antiinflammatory activity in zymosan-induced CD-1 mouse peritonitis model assessed as reduction in zymosan-induced neutrophil recruitment at 10 mg/kg, ip treated with compound for 30 mins after 4 hrs zymosan stimulation by ELISA; format: functional, organism-based
In short: (§2)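 Male CD-1 mice (10–14 wk, 25–30 g), n = 6/group, injected i.p. with boiled zymosan A (500 mg/kg in PBS). Compound (0.1–10 mg/kg, DMSO/saline 1:3) given i.p. 30 min afterwards. Peritoneal lavage with 2 mL PBS at 4 or 24 h. Total leukocytes counted by automated counter with trypan blue, normalized to exudate. Mean ± S.D.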

Mus musculus [9] = assay: Antiinflammatory activity in zymosan-induced CD-1 mouse peritonitis model assessed as reduction in zymosan-induced neutrophil recruitment at 10 mg/kg, ip treated with compound for 30 mins after 24 hrs zymosan stimulation by ELISA; format: functional, organism-based; in short: as §2
Mus musculus [10] = assay: Antiinflammatory activity in zymosan-induced CD-1 mouse peritonitis model assessed as reduction in zymosan-induced IL-1beta level in peritoneal exudate at 3 mg/kg, ip treated with compound for 30 mins after 4 to 24 hrs zymosan stimulation by ELISA; format: functional, organism-based
Mus musculus [11] = assay: Antiinflammatory activity in zymosan-induced CD-1 mouse peritonitis model assessed as reduction in zymosan-induced TNF-alpha level in peritoneal exudate at 3 mg/kg, ip treated with compound for 30 mins after 4 to 24 hrs zymosan stimulation by ELISA; format: functional, organism-based

Prostaglandin G/H synthase 1 (Ovis aries), sequence (P05979 whole entry, looked up): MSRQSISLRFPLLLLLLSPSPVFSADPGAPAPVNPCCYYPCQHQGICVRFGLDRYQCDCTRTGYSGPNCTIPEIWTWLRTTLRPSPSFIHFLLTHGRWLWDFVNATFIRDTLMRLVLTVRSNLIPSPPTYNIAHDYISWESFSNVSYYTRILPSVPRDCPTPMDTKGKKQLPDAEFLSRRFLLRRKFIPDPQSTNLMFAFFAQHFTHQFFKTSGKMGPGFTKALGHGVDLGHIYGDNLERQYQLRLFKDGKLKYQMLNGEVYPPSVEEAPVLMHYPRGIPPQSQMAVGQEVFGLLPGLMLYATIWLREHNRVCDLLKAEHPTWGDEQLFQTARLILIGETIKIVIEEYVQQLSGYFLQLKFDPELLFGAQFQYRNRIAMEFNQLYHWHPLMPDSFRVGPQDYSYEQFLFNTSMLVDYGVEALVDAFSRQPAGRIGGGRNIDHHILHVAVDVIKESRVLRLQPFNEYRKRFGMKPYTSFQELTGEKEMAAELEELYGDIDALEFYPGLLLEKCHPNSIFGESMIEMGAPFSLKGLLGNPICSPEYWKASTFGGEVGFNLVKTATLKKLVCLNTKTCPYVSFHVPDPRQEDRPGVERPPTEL

SMILES | Activity [1] [%] | Activity [2] [%] | Activity [3] [%] | further results
CC(c1ccc(O)cc1)c1nc(-c2ccc(-c3ccsc3)cc2)no1 (configuration not stated) | 62.9 | 6.02 | 7.54 | Activity [4]: 61.8%; Activity [5]: > 50%; Activity (Monocyte): Non-Toxic; Activity (A549): Non-Toxic; Activity [6]: 22.5%
C[C@@H]1C[C@H]2[C@@H]3CCC4=CC(=O)C=C[C@]4(C)[C@@]3(F)[C@@H](O)C[C@]2(C)[C@@]1(O)C(=O)CO |  |  |  | Activity (Mus musculus [7]): Active; Activity (Mus musculus [8]): Active; Activity (Mus musculus [9]): Active; Activity (Mus musculus [10]): Active; Activity (Mus musculus [11]): Active
CC(=O)N1C[C@H](O)C[C@H]1c1nc(-c2ccc(-c3ccsc3)cc2)no1 | 82.2 | 92.6 | 89.5 | 
N[C@@H](Cc1ccc(O)cc1)c1nc(-c2ccc(-c3ccsc3)cc2)no1 | 82.7 | 95 | 74.4 | 
c1cc(-c2nc(-c3ccc(-c4ccsc4)cc3)no2)c2cc[nH]c2c1 | 63.2 | 59.7 | 99.3 | 
Oc1cccc(-c2nc(-c3ccc(-c4ccsc4)cc3)no2)c1 | 84.1 | > 100 | > 100 | 
CC(N)(Cc1ccc(O)cc1)c1nc(-c2ccc(-c3ccsc3)cc2)no1 (configuration not stated) | 84.7 | 78 | 61.3 | 
N[C@H](c1ccc(O)cc1)c1nc(-c2ccc(-c3ccsc3)cc2)no1 | 67.6 | 47.5 | 50.3 | 
Nc1ccc(O)c(-c2nc(-c3ccc(-c4ccsc4)cc3)no2)c1 | 81.9 | 84.3 | 29.6 | 
OCc1ccc(Cc2nc(-c3ccc(-c4ccsc4)cc3)no2)cc1 | 93.1 | 73.6 | 65.2 | 
